Measurements from ChEMBL document CHEMBL4400546, “A Cinchona Alkaloid Antibiotic That Appears To Target ATP Synthase in Streptococcus pneumoniae” (J Med Chem, 2019).
≈ marks a conversion by molar mass, not a printed value.

Legend:
[1] = Drug level in ICR mouse liver microsomes treated with 6-Cyclobutoxy-(R)-4-[((1S,2S,4S,5E)-5-ethylidene-1-azabicyclo[2.2.2]octan-2-yl)hydroxymethyl]quinoline at 10 uM preincubated with NADPH for 10 mins and measured after 90 mins by LC-MS/MS analysis; assay type: ADME, Microsome; conditions: 1.5 h
[2] = Drug level in ICR mouse liver microsomes treated with 6-Cyclobutoxy-(R)-4-[((1S,2S,4S,5Z)-5-ethylidene-1-azabicyclo-[2.2.2]octan-2-yl)hydroxymethyl]quinoline at 10 uM preincubated with NADPH for 10 mins and measured after 90 mins by LC-MS/MS analysis; assay type: ADME, Microsome; conditions: 1.5 h
[3] = Mitochondrial toxicity in human HepG2 cells assessed as reduction in cell viability after 24 hrs in presence of galactose by CellTiter-Glo assay; assay type: cell-based
In short: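 HepG2 cells are grown in DMEM supplemented with 10 mM galactose or 10 mM glucose and treated for 24 h. Viability is read by CellTiter-Glo luminescence. The CC90 is the concentration inhibiting 90% of cell viability, taken from dose–response curves. Oligomycin and tamoxifen serve as controls.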

[4] = Mitochondrial toxicity in human HepG2 cells assessed as reduction in cell viability after 24 hrs in presence of glucose by CellTiter-Glo assay; assay type: cell-based
In short: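 HepG2 cells grown in DMEM with 10 mM glucose, treated 24 h; viability read by CellTiter-Glo luminescence. Value is the concentration giving 90% loss of viability (CC90) from dose-response curves, top concentration 300 µM.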

[5] = Cmax in ICR mouse at 25 mg/kg, po via bolus administration by LC-MS/MS analysis; assay type: ADME, organism-based; parameters: dose 25 mg/kg, route oral; conditions: in vivo
In short: (§1)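 Single-dose PK in male ICR mice, bolus p.o. 25 mg/kg or i.v. 2.5 mg/kg. Plasma concentration followed over time, n = 3. Parameters derived by noncompartmental analysis of the concentration–time curves. Oral bioavailability calculated from AUC.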

[6] = AUCt in ICR mouse at 25 mg/kg, po via bolus administration by LC-MS/MS analysis; assay type: ADME, organism-based; conditions: in vivo; in short: as §1
[7] = Cytotoxicity against human HepG2 cells assessed as reduction in cell viability after 48 hrs by Alamar Blue assay; assay type: cell-based
[8] = AUCt in ICR mouse at 2.5 mg/kg, iv by LC-MS/MS analysis; assay type: ADME, organism-based; conditions: in vivo; in short: as §1
[9] = Oral bioavailability in ICR mouse at 25 mg/kg via bolus administration by LC-MS/MS analysis; assay type: ADME, organism-based; conditions: in vivo
In short: (§2)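 Male ICR mice, single oral bolus at 25 mg/kg. Serum concentration-time profiles (n = 3) analysed by noncompartmental analysis.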

[10] = Cmax in ICR mouse at 2.5 mg/kg, iv by LC-MS/MS analysis; assay type: ADME, organism-based; parameters: dose 2.5 mg/kg, route intravenous; conditions: in vivo; in short: as §1
[11] = Drug metabolism in ICR mouse liver microsomes at 10 uM preincubated with NADPH for 10 mins and measured after 60 mins by LC-MS/MS analysis; assay type: ADME, Microsome; conditions: read-out: Drug metabolism
[12] = Elimination half life in ICR mouse at 25 mg/kg, po via bolus administration by LC-MS/MS analysis; assay type: ADME, organism-based; conditions: in vivo, read-out: beta t1/2 (converted); in short: as §1
[13] = Drug metabolism in ICR mouse liver microsomes assessed as [6-(cyclobutoxy)-4-quinolyl]-[(1S,2S,4S,5Z)-5-(2-hydroxyethylidene)quinuclidin-2-yl]methanone metabolite formation at 10 uM preincubated with NADPH for 10 mins by LC-MS/MS analysis; assay type: ADME, Microsome
[14] = Clearance in ICR mouse at 2.5 mg/kg, iv by LC-MS/MS analysis; assay type: ADME, organism-based; conditions: in vivo; in short: as §1
[15] = Volume of distribution at steady state in ICR mouse at 2.5 mg/kg, iv by LC-MS/MS analysis; assay type: ADME, organism-based; conditions: in vivo, read-out: Vdss
In short: (§3)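 Male ICR mice, single i.v. bolus at 2.5 mg/kg. Serum concentration-time curves (n = 3) analysed noncompartmentally to give Tmax and steady-state volume of distribution.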

[16] = Drug metabolism in ICR mouse liver microsomes assessed as ) 6-(cyclobutoxy)-4-[(R)-hydroxy-[(1S,2S,4S,5Z)-5-(2-hydroxyethylidene)quinuclidin-2-yl]methyl]-1H-quinolin-2-one metabolite formation at 10 uM preincubated with NADPH for 10 mins by LC-MS/MS analysis; assay type: ADME, Microsome
[17] = Drug metabolism in ICR mouse liver microsomes assessed as [(1S,2S,4S,5Z)-5-ethylidenequinuclidin-2-yl]-(6-hydroxy-4-quinolyl)methanone metabolite formation at 10 uM preincubated with NADPH for 10 mins by LC-MS/MS analysis; assay type: ADME, Microsome
Streptococcus pneumoniae [18] = test: Antibacterial activity against Streptococcus pneumoniae D39 after 20 hrs by CLSI-based microdilution method; assay type: functional; conditions: D39, 20 h
[19] = Tmax in ICR mouse at 2.5 mg/kg, iv by LC-MS/MS analysis; assay type: ADME, organism-based; conditions: in vivo; in short: as §3
[20] = Drug metabolism in ICR mouse liver microsomes assessed as (2S,3S,4S,5R,6R)-6-[[4-[(R)-[(1S,2S,4S,5Z)-5-ethylidenequinuclidin-2-yl]-hydroxy-methyl]-6-quinolyl]oxy]-3,4,5-trihydroxy-tetrahydropyran-2-carboxylic acid metabolite formation at 10 uM preincubated with NADPH for 10 mins by LC-MS/MS analysis; assay type: ADME, Microsome
[21] = Elimination half life in ICR mouse at 2.5 mg/kg, iv by LC-MS/MS analysis; assay type: ADME, organism-based; conditions: in vivo, read-out: beta t1/2 (converted); in short: as §1
[22] = Tmax in ICR mouse at 25 mg/kg, po via bolus administration by LC-MS/MS analysis; assay type: ADME, organism-based; conditions: in vivo; in short: as §2
[23] = tested on: Streptococcus pneumoniae D39; test: Inhibition of wild-type Streptococcus pneumoniae D39 ATP synthase atpE assessed as intracellular pH at 10 uM measured at 5 mins intervals by pH-sensitive GFP-based fluorescence assay (reference value: 7.34 +/- 0.04); assay type: cell-based
In short: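 S. pneumoniae D39 WT and isogenic atpE G142C or G145A mutants carry a plasmid-borne ratiometric pH-sensitive GFP biosensor. Cells are in PBS pH 7.2 with 10 mM glucose and are treated with compound, DMSO (0.5% v/v) or CCCP (10 µM). Intracellular pH is read immediately and at 5-min intervals. Two independent experiments, each in triplicate.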

Staphylococcus aureus = test: Antibacterial activity against Staphylococcus aureus; assay type: functional
Streptococcus pneumoniae [24] = test: Antibacterial activity against Streptococcus pneumoniae; assay type: functional
In short: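 MIC read per CLSI guidelines as the lowest concentration giving complete inhibition of visible growth. The main screen used strain D39. A further panel covered drug-sensitive, multidrug-resistant and optochin-resistant strains, including R6 carrying atpE point mutations G142C or G145A made by a PCR-based approach.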

[25] = tested on: Staphylococcus epidermidis; test: Antibacterial activity against Staphylococcus epidermidis; assay type: functional
Enterococcus faecium = test: Antibacterial activity against Enterococcus faecium; assay type: functional
Streptococcus pyogenes = test: Antibacterial activity against Streptococcus pyogenes; assay type: functional
Enterococcus faecalis = test: Antibacterial activity against Enterococcus faecalis; assay type: functional
Streptococcus pneumoniae [26] = test: Antibacterial activity against amoxicillin/penicillin/chloramphenicol/erythromycin/meropenem/cefotaxime-resistant Streptococcus pneumoniae TH2582 (19A) after 20 hrs by CLSI-based microdilution method; assay type: functional
Streptococcus pneumoniae [27] = test: Antibacterial activity against amoxicillin/penicillin/erythromycin/ertapenem/moxifloxacin/cefotaxime-resistant Streptococcus pneumoniae TH2889 (6B) after 20 hrs by CLSI-based microdilution method; assay type: functional
Streptococcus pneumoniae [28] = test: Bactericidal activity against Streptococcus pneumoniae D39 after 24 hrs; assay type: functional; conditions: D39, 24 h
Streptococcus pneumoniae [29] = test: Antibacterial activity against amoxicillin/penicillin/cefotaxime/erythromycin/tetracycline-resistant Streptococcus pneumoniae TH2784 (19F) after 20 hrs by CLSI-based microdilution method; assay type: functional

C/C=C1\CN2CC[C@H]1C[C@H]2[C@H](O)c1ccnc2ccc(O)cc12
Drug uptake [1]: Active | Drug uptake [2]: Active

C/C=C1\C[N@]2CC[C@H]1C[C@H]2[C@H](O)c1ccnc2ccc(OC3CCC3)cc12
Cmax [5]: 207 ng/mL | AUC(0-t) [6]: 319 ng·h/mL | Drug uptake [1]: Active | CC50 at 48 h [7]: 59 µM | AUC(0-t) [8]: 235 ng·h/mL | bioavailability [9]: 13.6% | Cmax [10]: 521 ng/mL | metabolised at 1 h, 10 µM [11]: 99.8% | half-life [12]: 41.4 min | Drug metabolism [13]: Metabolite_Detected | clearance [14]: 172 mL/min/kg | Vd [15]: 6.3 L/kg | Drug metabolism [16]: Metabolite_Detected | Drug metabolism [17]: Metabolite_Detected | MIC (Streptococcus pneumoniae [18]): 1.4 µM (≈ 0.51 µg/mL) | Tmax [19]: 1.98 min | Drug metabolism [20]: Metabolite_Detected | Drug uptake [2]: Active | half-life [21]: 25.2 min | Tmax [22]: 15 min

N#CC(C#N)=NNc1cccc(Cl)c1
pH [23]: 5.43

OC(c1cc(C2C[C@H]3CC[C@@H]2CC3)nc2c(Cl)c(Cl)ccc12)C1CCCCN1 (some centres undefined)
MIC (Staphylococcus aureus): 1.5 to 6.3 µg/mL (≈ 3.58 to 15 µM) | MIC (Streptococcus pneumoniae [24]): 0.08 to 1.25 µg/mL (≈ 0.191 to 2.98 µM) | MIC [25]: 1.5 to 6.3 µg/mL (≈ 3.58 to 15 µM) | MIC (Enterococcus faecium): 1.5 to 6.3 µg/mL (≈ 3.58 to 15 µM) | MIC (Streptococcus pyogenes): 1.5 to 6.3 µg/mL (≈ 3.58 to 15 µM) | MIC (Enterococcus faecalis): 1.5 to 6.3 µg/mL (≈ 3.58 to 15 µM)

C/C=C1/C[N@]2CC[C@H]1C[C@H]2[C@H](O)c1ccnc2ccc(OC3CCC3)cc12
Cmax [5]: 331 ng/mL | AUC(0-t) [6]: 368 ng·h/mL | CC50 at 48 h [7]: 65 µM | AUC(0-t) [8]: 175 ng·h/mL | bioavailability [9]: 21% | Cmax [10]: 399 ng/mL | half-life [12]: 42 min | clearance [14]: 230 mL/min/kg | Vd [15]: 8.8 L/kg | MIC (Streptococcus pneumoniae [18]): 0.7 µM (≈ 0.255 µg/mL) | Tmax [19]: 1.98 min | half-life [21]: 26.4 min | Tmax [22]: 4.98 min

C/C=C1/CN2CC[C@H]1C[C@H]2[C@H](O)c1ccnc2ccc(O)cc12
CC90 at 24 h [3]: 300 µM | Cmax [5]: 619 ng/mL | AUC(0-t) [6]: 442 ng·h/mL | CC50 at 48 h [7]: > 100 µM | AUC(0-t) [8]: 190 ng·h/mL | bioavailability [9]: 23.3% | Cmax [10]: 511 ng/mL | metabolised at 1 h, 10 µM [11]: 89% | half-life [12]: 54.6 min | MIC (Streptococcus pneumoniae [26]): 64 µg/mL (≈ 206 µM) | MIC (Streptococcus pneumoniae [27]): 128 µg/mL (≈ 412 µM) | MBC (Streptococcus pneumoniae [28]): 16 µg/mL (≈ 51.5 µM) | clearance [14]: 207 mL/min/kg | Vd [15]: 20 L/kg | MIC (Streptococcus pneumoniae [29]): 4 µg/mL (≈ 12.9 µM) | MIC (Streptococcus pneumoniae [18]): 52 µM (≈ 16.1 µg/mL) | Tmax [19]: 1.98 min | CC90 at 24 h [4]: > 300 µM | half-life [21]: 67.2 min | Tmax [22]: 4.98 min
